Experimental data pooled from the literature.
Lines come from different studies, so protocols differ.
Target: Mitogen-activated protein kinase kinase kinase kinase 2 (MAP4K2, Homo sapiens, UniProt Q12851)
Sequence (Q12851 1-820, as in one of the studies): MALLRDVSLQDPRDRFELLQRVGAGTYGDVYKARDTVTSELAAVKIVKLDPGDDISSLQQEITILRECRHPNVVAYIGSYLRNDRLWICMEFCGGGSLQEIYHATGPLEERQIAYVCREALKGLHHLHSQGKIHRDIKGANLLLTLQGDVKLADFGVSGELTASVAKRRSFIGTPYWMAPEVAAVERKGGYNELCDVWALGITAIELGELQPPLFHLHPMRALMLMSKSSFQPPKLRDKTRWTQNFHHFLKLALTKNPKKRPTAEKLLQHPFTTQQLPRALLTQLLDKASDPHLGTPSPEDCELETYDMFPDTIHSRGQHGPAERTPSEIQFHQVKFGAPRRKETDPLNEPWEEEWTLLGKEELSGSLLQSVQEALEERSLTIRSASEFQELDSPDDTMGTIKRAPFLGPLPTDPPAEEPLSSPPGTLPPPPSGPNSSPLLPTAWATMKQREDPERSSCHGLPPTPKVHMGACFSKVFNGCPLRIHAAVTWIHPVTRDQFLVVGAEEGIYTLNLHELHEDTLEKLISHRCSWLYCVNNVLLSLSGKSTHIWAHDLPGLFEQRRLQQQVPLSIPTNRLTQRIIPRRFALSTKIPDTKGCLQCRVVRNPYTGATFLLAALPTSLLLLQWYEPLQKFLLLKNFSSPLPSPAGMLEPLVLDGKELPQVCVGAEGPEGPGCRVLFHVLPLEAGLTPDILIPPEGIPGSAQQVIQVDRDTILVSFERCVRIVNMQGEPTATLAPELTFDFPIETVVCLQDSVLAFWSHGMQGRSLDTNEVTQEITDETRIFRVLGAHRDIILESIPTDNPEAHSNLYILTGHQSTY

The remaining binding of `Cc1cnn2ncc(-c3ccnc(N(C)C)n3)c2c1` is reported as 99% (binding; 1 µM).
The remaining binding of `Nc1ncc2c(n1)-c1c([nH]c3ccc(C#CC4CC4)cc13)CCCC2` is reported as 84% (binding, competition with immobilised ligand; 1 µM).
The remaining binding of `Cc1cnc(Nc2ccc(C(=O)N3CCC(N4CCCC4)CC3)cc2)nc1-c1cc2ccccc2s1` is reported as 41% (binding, competition with immobilised ligand; 1 µM).
With `CN(C(=O)c1ccccc1)c1cc(N(C)c2ccc3c(c2)CCc2ccc(C(=O)NCCN4CCOCC4)cc2C3=O)ccc1F` the remaining binding was 97% (cell-free assay, competition with immobilised ligand; 1 µM).
For `CN(C)c1nccc(-c2cnn3ncccc23)n1`, the remaining binding was 100% (binding; 1 µM).
For `O=C(c1ccc(Nc2ncc(Cl)c(-c3cc4ccccc4s3)n2)cc1)N1CCC(N2CCCC2)CC1`, the remaining binding was 36% (binding, competition with immobilised ligand; 1 µM).
The remaining binding of `C=CC(=O)N1CCC(C(=O)NCC(=O)N2CCN(c3nc(-c4cnc(N)nc4C(F)F)nc(N4CCOCC4)n3)CC2)CC1` is reported as 100% (binding, competition with immobilised ligand; 1 µM).
For `CNC(=O)Nc1ccc2c(c1)CC[C@@]21OC(=O)N(CC(=O)N(Cc2ccc(F)cc2)[C@@H](C)C(F)(F)F)C1=O`, the remaining binding was 76% (cell-free assay, competition with immobilised ligand; 1 µM).
`O=C(c1ccc(Nc2nccc(-c3cc4ccccc4s3)n2)cc1)N1CCC(N2CCCC2)CC1` has a remaining binding of 52% (binding, competition with immobilised ligand; 1 µM).
With `CC(=O)C1=C(C)N(c2cccc(C(F)(F)F)c2)C(=O)N[C@@H]1c1ccc(C#N)nc1` the remaining binding was 100% (cell-free assay, competition with immobilised ligand; 1 µM).
With `c1cnn2ncc(-c3ccnc(N4CCC45COC5)n3)c2c1` the remaining binding was 70% (binding; 1 µM).
`FC(F)(F)Oc1cccc(-c2cnc3ccc(-c4ccncc4)nn23)c1` has a remaining binding of 17% (cell-free assay, competition with immobilised ligand; 5 µM).
For `CCN1CCN(Cc2ccc(C(=O)Nc3ccc(C)c(Oc4ccc5c(c4)CC(=O)N5)c3)cc2C(F)(F)F)CC1`, the remaining binding was 100% (binding, competition with immobilised ligand; 1 µM).
The remaining binding of `CN(C)c1ncc(F)c(-c2cnn3ncccc23)n1` is reported as 82% (binding; 1 µM).
For `CNCc1ccccc1-c1csc([C@H](C)Nc2nc(C)nc3cc(OC)c(OC)cc23)c1`, the remaining binding was 97% (cell-free assay, competition with immobilised ligand; 1 µM).
For `COc1ccnn2ncc(-c3ccnc(N(C)C)n3)c12`, the remaining binding was 73% (binding; 1 µM).
`COc1cnc(Nc2cccc(S(N)(=O)=O)c2)nc1N1CCN(c2ccccc2)C(=O)C1` has a remaining binding of 95% (binding, competition with immobilised ligand; 1 µM).
With `CN(C)c1ncnc(-c2ccc3nc(Nc4cc(CN5CCN(C(=O)CC(F)(F)F)CC5)ccn4)[nH]c3c2)c1Cl` the remaining binding was 69% (cell-free assay, competition with immobilised ligand; 1 µM).
The remaining binding of `N[C@@H]1CCN(c2nccc(-c3cnn4ncccc34)n2)C1` is reported as 100% (binding; 1 µM).
With `O=C(Nc1cnc(Oc2ccc(F)cc2)nc1)N1CCc2ncccc2[C@@H]1c1ccc(F)cc1` the remaining binding was 100% (cell-free assay, competition with immobilised ligand; 1 µM).
For `C[C@H]1CCN(c2nccc(-c3cnn4ncccc34)n2)C1`, the remaining binding was 71% (binding; 1 µM).
For `O=C(Nc1c[nH]nc1C(=O)NC1CCNCC1)c1cc(F)cc(F)c1`, the remaining binding was 69% (binding, competition with immobilised ligand; 1 µM).
